This passage reports yeast fitness results from the RNAGym collection of RNA variant scans (doi:10.1126/science.aae0568).

Variants at the floor of the assay were thinned out.

First the molecules themselves.
B1: tRNA (parent)
chain: GUUCCGUUGGCGUAAUGGUAACGCGUCUCCCUCCUAAGGAGAAGACUGCGGGUUCGAGUCCCGUACGGAACG

The variants in the data set derive from B1. Nature of the data set: yeast fitness relative to wild type (ratio to wild type); higher = fitter; tRNA-Arg(CCU), competitive growth, 37 C, YPD. An outline of the steps:
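Variants of the tRNA-Arg(CCU) gene, chemically synthesised with a 3% per-site mutation rate at 69 sites, were placed at the native genomic locus in Saccharomyces cerevisiae. The pooled strains were competed in YPD at 37°C for 24 hours in six parallel replicates. Gene amplicons from the start population and from each end population were read by 100-nucleotide paired-end sequencing. Darwinian fitness relative to wild type came from changes in genotype frequencies; genotypes needed ≥ 100 starting reads, and estimates < 0.5 were set to 0.5.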
With C5G A15G A21G G25C C33U G68A, the yeast fitness was ≤ 0.5. Turning to C5G C34G C49U G50A, the yeast fitness is ≤ 0.5. As to C5G C27G C29U A45G C49A C66U, the yeast fitness was ≤ 0.5. The value for C5G C29U A43C was 0.537; that for C5A U35C G44A G48C C55G C66U A70U was 0.558; that for C5G A43G G67U was 0.543. As to C5G A20C G48A, the yeast fitness is ≤ 0.5. The value for C5A U16A A45G G50A C61U was ≤ 0.5. Under C5A U35G C60G stands ≤ 0.5. Under C5G C31U A37G stands 0.592; under C5A U35C C66U, 0.579; under C5G A42C A70C, 0.689. C5G A21U G23A C29A A37U C61U: the yeast fitness is ≤ 0.5.

For the variant C5G C22U C62A A65C, the yeast fitness is ≤ 0.5.

In the case of C5G A37G, the yeast fitness is 0.805. Under C5G A14C C29A C31G A65C stands ≤ 0.5. For C5G A37U C46U, the yeast fitness was found to be 0.536. The value for C5A U35C G44A G48C C55G was ≤ 0.5; that for C5A U35C G44A G48C C55A was ≤ 0.5; that for C5G C31A C66G was ≤ 0.5.

Take C5G C22U A36C A42G: the yeast fitness is ≤ 0.5.

For C5A U47C A70G, the yeast fitness amounted to 0.705.

With C5G A70U, the yeast fitness stood at 0.812. C5G A70C: the yeast fitness worked out at 0.905. The value for C5G A45U was 1.01; that for C5G A45G was 0.984; that for C5G A21C A45G G68A was ≤ 0.5. Under C5G C24G C27G C60U stands 0.627; under C5G A36U C61U, ≤ 0.5. The value for C5G C22U A37G G50C was ≤ 0.5; that for C5G C33A U64A was ≤ 0.5.

On to C5G A15U A20U A40C G67A, for which the yeast fitness was determined as 0.538. As for C5G C11U, the yeast fitness came to 0.886. With C5G C11G, the yeast fitness was determined as 0.614. Under C5G A15U C46U A70G stands ≤ 0.5; under C5A U13G A14G U32A A42U G52A U54A C60G, ≤ 0.5; under C5G C11A A15G G18A C30G, 0.587.

Regarding C5G A14U G18A A21U A42G G68A, the yeast fitness worked out at 0.522. The value for C5G A37C A43G A45U G51C C62G was ≤ 0.5; that for C5G A14G A36U G67A was ≤ 0.5; that for C5G C31A was 0.79. Under C5G C31G stands 0.824. In the case of C5G A45C C60U A69U, the yeast fitness worked out at 0.52. Consider C5G C11G U35C, for which the yeast fitness was 0.643. The value for C5G A15C G18C C49U U64A A69U was ≤ 0.5. As to C5G C30U C31G C46U, the yeast fitness is ≤ 0.5. The value for C5G C27G C33U G56A U64C A69U was ≤ 0.5. For C5A U64C, the yeast fitness came out at 0.96.

For C5A U64A, the yeast fitness is 0.766.

Take C5G A21C G51A G58A: the yeast fitness was ≤ 0.5. In the case of C5G A45U G68C, the yeast fitness was ≤ 0.5. As for C5G A37C A57U, the yeast fitness is ≤ 0.5.

Regarding C5G A42C, the yeast fitness is 0.814.

In the case of C5G A42U, the yeast fitness was found to be 0.683. Under C5G C29A G52A stands 0.695. The value for C5G C24G C49U G58A G63A was ≤ 0.5; that for C5G A14C G23C G38A G58C G63A A70G was ≤ 0.5; that for C5G C24U C66A was ≤ 0.5. For C5G C11U A21G C60A, the yeast fitness is ≤ 0.5. Under C5G C30U C31G stands 0.79; under C5G C22A C33G U35A C55U, ≤ 0.5. The value for C5G C33G A40U was ≤ 0.5; that for C5G A20C C24U C55U was ≤ 0.5. With C5A U32G C55U, the yeast fitness is ≤ 0.5.

C5G C11G A14U A15U C61U G68C: the yeast fitness is ≤ 0.5. Take C5G C29U A40G A57G: the yeast fitness was ≤ 0.5. For C5A U59A C66A, the yeast fitness is ≤ 0.5. The value for C5G A14C G18A A43G A45C C46U A57G was ≤ 0.5; that for C5G C22U U28G was ≤ 0.5; that for C5A U32G was 0.584.

As to C5G C31U G52A, the yeast fitness came to 0.612. For the variant C5G C11A A40U U64C, the yeast fitness amounted to 0.536.

For C5A U19C C22G C24A G39C A45C, the yeast fitness amounted to 0.596. The value for C5A U19A G38C was ≤ 0.5. On to C5G C31U C49G, for which the yeast fitness is 0.576.

C5G C22G C62A: the yeast fitness was 0.509. Regarding C5G C24U G56C, the yeast fitness was ≤ 0.5. The value for C5A U26A A43U A65U was ≤ 0.5; that for C5A U26G C60G C61U was ≤ 0.5. The value for C5G A20U was 0.621; that for C5G C29G C46G was ≤ 0.5. Under C5G C29G C66A stands ≤ 0.5.

C5G A40C C49U: the yeast fitness is ≤ 0.5.
